Data published in ChEMBL document CHEMBL1142546 (J Med Chem, 2008).
The source made the active and inactive calls. No cut-off for these calls is given here.

Legend:
[1] = Inhibition of chymotrypsin-like activity of rabbit 20S proteasome; set-up: species or system Oryctolagus cuniculus
Summary of the method: (§1)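 Purified rabbit muscle 20S proteasome at 1.4 nM final. T-L used the same buffer without SDS and Boc-LRR-AMC. Serial dilutions were preincubated 5 min at 37 °C. AMC fluorescence ex 390/em 460 nm.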

[2] = Stability in 20 mM HEPES buffer assessed as beta-lactone hydrolysis rate at pH 7.3 at 37 degC
Oryctolagus cuniculus [3] = species on record: Oryctolagus cuniculus; assay: Inhibition of chymotrypsin-like activity of rabbit 20S proteasome assessed as enzyme activity recovery 12 hrs after dialysis
Summary of the method: (§2)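 Rabbit 20S proteasome (1.4 nM final) was incubated 1 h at ambient temperature with compound or DMSO (0.1% final) in 20 mM HEPES pH 7.3, 0.5 mM EDTA, 0.05% Triton X-100, 0.035% SDS (SDS omitted for T-L). Mixtures were dialysed (MWCO 12-14000) against assay buffer at ambient temperature. Samples taken at 0, 1, 2, 5, 24 h (some also 12 h) for site activity, normalised to DMSO controls.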

[4] = Inhibition of caspase-like activity of rabbit 20S proteasome; set-up: species or system Oryctolagus cuniculus; summary of the method: as §1
[5] = Inhibition of trypsin-like activity of rabbit 20S proteasome; set-up: species or system Oryctolagus cuniculus; summary of the method: as §1
Oryctolagus cuniculus [6] = species on record: Oryctolagus cuniculus; assay: Inhibition of chymotrypsin-like activity of rabbit 20S proteasome assessed as enzyme activity recovery 24 hrs after dialysis; summary of the method: as §2
Homo sapiens [7] = species on record: Homo sapiens; assay: Inhibition of trypsin-like activity of human 20S proteasome assessed as inactivation rate by fluorimetry based kinetic assay
Homo sapiens [8] = species on record: Homo sapiens; assay: Inhibition of caspase-like activity of human 20S proteasome assessed as enzyme activity recovery 12 hrs after dialysis
Homo sapiens [9] = species on record: Homo sapiens; assay: Inhibition of trypsin-like activity of human 20S proteasome assessed as enzyme activity recovery 12 hrs after dialysis
Oryctolagus cuniculus [10] = species on record: Oryctolagus cuniculus; assay: Inhibition of caspase-like activity of rabbit 20S proteasome assessed as enzyme activity recovery 24 hrs after dialysis; summary of the method: as §2
[11] = Inhibition of trypsin-like activity of human 20S proteasome assessed as release of free AMC substrate by fluorimetry based kinetic assay
Oryctolagus cuniculus [12] = species on record: Oryctolagus cuniculus; assay: Inhibition of trypsin-like activity of rabbit 20S proteasome assessed as enzyme activity recovery 24 hrs after dialysis; summary of the method: as §2
[13] = Inhibition of chymotrypsin-like activity of human 20S proteasome assessed as release of free AMC substrate by fluorimetry based kinetic assay
[14] = Inhibition of caspase-like activity of yeast 20S proteasome; set-up: species or system Saccharomyces cerevisiae
Summary of the method: (§3)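 Purified yeast 20S proteasome in 75 mM Tris-HCl pH 7.8 with 0.02% SDS. Serial compound dilutions were preincubated 5 min at 37 °C, then substrate was added: Suc-LLVY-AMC at 20 µM final (CT-L), Z-LLE-AMC (C-L), or Bz-VGR-AMC with SDS omitted (T-L). Cleaved AMC read at ex 390/em 460 nm.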

[15] = Inhibition of caspase-like activity of human 20S proteasome assessed as release of free AMC substrate by fluorimetry based kinetic assay
Homo sapiens [16] = species on record: Homo sapiens; assay: Inhibition of chymotrypsin-like activity of human 20S proteasome assessed as inactivation rate by fluorimetry based kinetic assay
[17] = Inhibition of caspase-like activity of human 20S proteasome
[18] = Inhibition of chymotrypsin-like activity of yeast 20S proteasome; set-up: species or system Saccharomyces cerevisiae; summary of the method: as §3
Homo sapiens [19] = species on record: Homo sapiens; assay: Inhibition of caspase-like activity of human 20S proteasome assessed as inactivation rate by fluorimetry based kinetic assay
[20] = Inhibition of chymotrypsin-like activity of human 20S proteasome
Homo sapiens [21] = species on record: Homo sapiens; assay: Inhibition of chymotrypsin-like activity of human 20S proteasome assessed as enzyme activity recovery 12 hrs after dialysis
[22] = Inhibition of trypsin-like activity of yeast 20S proteasome; set-up: species or system Saccharomyces cerevisiae; summary of the method: as §3
[23] = Inhibition of trypsin-like activity of human 20S proteasome
Oryctolagus cuniculus [24] = species on record: Oryctolagus cuniculus; assay: Inhibition of trypsin-like activity of rabbit 20S proteasome assessed as enzyme activity recovery 12 hrs after dialysis; summary of the method: as §2
Oryctolagus cuniculus [25] = species on record: Oryctolagus cuniculus; assay: Inhibition of caspase-like activity of rabbit 20S proteasome assessed as enzyme activity recovery 12 hrs after dialysis; summary of the method: as §2

SMILES: CCC[C@H]1C(=O)N[C@@]2([C@@H](O)[C@@H]3C=CCCC3)C(=O)O[C@@]12C
- IC50 [1]: 24 nM
- half-life [2]: 2.85 h
- Activity (Oryctolagus cuniculus [3]): inactive
- IC50 [4]: 1200 nM
- IC50 [5]: 1100 nM

SMILES: C[C@H]1C(=O)N[C@@]2([C@@H](O)[C@@H]3C=CCCC3)C(=O)O[C@@]12C
- IC50 [1]: 7.5 nM
- half-life [2]: 1.58 h
- Activity (Oryctolagus cuniculus [3]): inactive
- IC50 [4]: 460 nM
- IC50 [5]: 370 nM

SMILES: CN(C)c1cccc2c(S(=O)(=O)OCC[C@H]3C(=O)N[C@@]4([C@@H](O)[C@@H]5C=CCCC5)C(=O)O[C@@]34C)cccc12
- IC50 [1]: 3 nM
- half-life [2]: 2.98 h
- IC50 [4]: 90 nM
- IC50 [5]: 12 nM

SMILES: Cc1ccc(S(=O)(=O)OCC[C@H]2C(=O)N[C@@]3([C@@H](O)[C@@H]4C=CCCC4)C(=O)O[C@@]23C)cc1
- IC50 [1]: 2.5 nM
- half-life [2]: 1.25 h
- IC50 [4]: 127 nM
- IC50 [5]: 9.9 nM
- Activity (Oryctolagus cuniculus [6]): Active

SMILES: C[C@@]12OC(=O)[C@]1([C@@H](O)[C@@H]1C=CCCC1)NC(=O)[C@@H]2CCOS(C)(=O)=O
- IC50 [1]: 4.3 nM
- half-life [2]: 0.983 h
- IC50 [4]: 870 nM
- IC50 [5]: 65 nM
- Activity (Oryctolagus cuniculus [6]): Active

SMILES: C[C@@]12OC(=O)[C@]1([C@@H](O)[C@@H]1C=CCCC1)NC(=O)[C@@H]2CCBr [BROMOSALINOSPORAMIDE]
- IC50 [1]: 2.6 nM
- half-life [2]: 1.33 h
- IC50 [4]: 290 nM
- IC50 [5]: 14 nM

SMILES: C[C@@]12OC(=O)[C@]1([C@@H](O)[C@@H]1C=CCCC1)NC(=O)[C@@H]2CCF [FLUOROSALINOSPORAMIDE]
- IC50 [1]: 9.2 nM
- half-life [2]: 1.32 h
- Activity (Oryctolagus cuniculus [6]): Active

SMILES: C[C@@]12OC(=O)[C@]1([C@@H](O)[C@@H]1C=CCCC1)NC(=O)[C@@H]2CCI [IODOSALINOSPORAMIDE]
- IC50 [1]: 2.8 nM
- half-life [2]: 1.53 h
- IC50 [4]: 410 nM
- IC50 [5]: 13 nM

SMILES: C[C@@]12OC(=O)[C@]1([C@@H](O)[C@@H]1C=CCCC1)NC(=O)[C@@H]2CCCl [MARIZOMIB]
- Activity (Homo sapiens [7]): 0.003 s⁻¹
- Activity (Homo sapiens [8]): Active
- Activity (Homo sapiens [9]): Active
- Activity (Oryctolagus cuniculus [10]): Active
- Ki [11]: 97 nM
- Activity (Oryctolagus cuniculus [12]): Active
- Ki [13]: 23 nM
- IC50 [14]: 2600 nM
- Ki [15]: > 1000 nM
- Activity (Homo sapiens [16]): 0.01 s⁻¹
- half-life [2]: 1.28 h
- IC50 [17]: 430 nM
- IC50 [18]: 2 nM
- Activity (Homo sapiens [19]): > 0.02 s⁻¹
- IC50 [20]: 3.5 nM
- Activity (Homo sapiens [21]): Active
- IC50 [22]: 59 nM
- Activity (Oryctolagus cuniculus [6]): Active
- IC50 [23]: 28 nM

SMILES: CC[C@H]1C(=O)N[C@@]2([C@@H](O)[C@@H]3C=CCCC3)C(=O)O[C@@]12C [SALINOSPORAMIDE B]
- Activity (Oryctolagus cuniculus [24]): inactive
- IC50 [14]: > 20000 nM
- Activity (Oryctolagus cuniculus [25]): inactive
- half-life [2]: 3.17 h
- Activity (Oryctolagus cuniculus [3]): inactive
- IC50 [18]: 16 nM
- IC50 [5]: 610 nM
- IC50 [22]: 1040 nM

SMILES: C[C@@]12OC(=O)[C@@]1([C@@H](O)[C@@H]1C=CCCC1)NC(=O)[C@@H]2CCO [hydroxysalinosporamide A]
- IC50 [1]: 14 nM
- half-life [2]: 1.42 h
- Activity (Oryctolagus cuniculus [3]): inactive
- IC50 [4]: 1200 nM
- IC50 [5]: 1200 nM
